Source: ChEMBL document CHEMBL1144905, “More lipophilic dialkyldiamine-based diazeniumdiolates: synthesis, characterization, and application in preparing thromboresistant nitric oxide release polymeric coatings” (J Med Chem, 2003)

Key:
[1] = Partition coefficient (logP); assay type: physicochemical; conditions: octanol/water
Procedure, shortened: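 Octanol/water partition coefficient calculated with ChemDraw, not measured.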

[2] = Apparent half life period in PBS buffer; assay type: ADME
Procedure, shortened: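 Half-life by chemiluminescence at 37 °C. Diazeniumdiolate in 10 mM NaOH (or, if water-insoluble, in THF or NaOH/MeOH), 25–100 µL, injected into 3 mL deoxygenated 100 mM phosphate buffer pH 7.4 with 137 mM NaCl and 2.7 mM KCl. NO released, removed by nitrogen purge, read every 0.25 s to baseline. Half-life = time to release half of total possible NO.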

| SMILES | logP [1] | half-life [2] [min] |
| --- | --- | --- |
| CCCNCCCCCCN(CCC)/[N+]([O-])=N/O | 3.09 | 5.32 |
| CCCCCCNCCCCCCN(CCCCCC)/[N+]([O-])=N/O | 6.26 | – |
| CCCCNCCCCCCN(CCCC)/[N+]([O-])=N/O | 4.15 | 4.95 |
| CCCCCNCCCCCCN(CCCCC)/[N+]([O-])=N/O | 5.21 | 4.65 |

The next lines start with the values.

| logP [1] | half-life [2] [min] | SMILES |
| --- | --- | --- |
| 0.97 | 1.12 | CNCCCCCCN(C)/[N+]([O-])=N/O |
| 2.03 | 5.78 | CCNCCCCCCN(CC)/[N+]([O-])=N/O |
